Laboratory results: ChEMBL document CHEMBL4196021, “Targeting G-quadruplex DNA structures in the telomere and oncogene promoter regions by benzimidazole‒carbazole ligands” (Eur J Med Chem, 2018)
Calls of active or inactive are those of the source. The rule behind the calls is not given here.

Experiments:
Quadruplex DNA [1] = assay: Binding affinity to human c-Kit1 G-quadruplex DNA assessed as change in melting temperature in presence of KCl by CD spectroscopic method; type: nucleic-acid assay
Summary of the method: (§1)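 CD melting of 5 µM G4 DNA in 10 mM Tris-HCl pH 7.4, 25 mM KCl, 0.1 mM EDTA. Ligand was present during folding (heating, slow cooling). Spectra 200–400 nm over 20–96 °C in 2 °C steps, buffer blank subtracted. Tm was taken from normalized ellipticity at the positive maximum (262 nm for promoter G4s). ΔTm = ligand-bound minus DNA alone; average of two independent experiments.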

Quadruplex DNA [2] = assay: Binding affinity to human c-Kit2 G-quadruplex DNA assessed as stabilization of parallel stranded topology after 5 mins in presence of KCl by CD spectroscopic method; type: nucleic-acid assay
Summary of the method: (§2)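 CD spectra of 5 µM G4 DNA in 10 mM Tris-HCl pH 7.4, 100 mM KCl, 0.1 mM EDTA, with or without ligand. Mixtures were heated 95 °C for 5 min and slowly cooled to room temperature. Recorded 200–400 nm at 25 °C, 100 nm/min, 2 s response, 1 cm cell; average of three scans.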

Quadruplex DNA [3] = assay: Binding affinity to human c-Kit2 G-quadruplex DNA assessed as change in melting temperature in presence of KCl by CD spectroscopic method; type: nucleic-acid assay; summary of the method: as §1
Quadruplex DNA [4] = assay: Displacement of thiazole orange from human Bcl2 G-quadruplex DNA after 5 mins in presence of KCl by fluorescence assay; type: nucleic-acid assay
Summary of the method: (§3)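 Thiazole orange displacement from a G4 DNA–TO complex (1 µM TO + 0.5 µM G4 DNA) in 10 mM Tris-HCl pH 7.4, 100 mM KCl, 0.1 mM EDTA. Ligand was added in increasing steps, with 5 min incubation each. Fluorescence read at ex 501/em 531 nm; % displacement = 100 − (Ft/F0 × 100). DC50 is the ligand concentration giving 50% displacement, read from plots; average of two independent experiments.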

Quadruplex DNA [5] = assay: Binding affinity to human c-Kit1 G-quadruplex DNA at 0.6 uM after 5 mins in presence of KCl by fluorescence spectroscopic method; type: nucleic-acid assay
Summary of the method: (§4)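 Fluorescence titration at 25 °C with 0.6 µM ligand in 10 mM Tris-HCl pH 7.4, 100 mM KCl, 0.1 mM EDTA. Preformed G4 DNA was added stepwise, with 5 min incubation before each spectrum. Excitation 330 nm; emission 350–550 nm, slit 5 nm.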

Quadruplex DNA [6] = assay: Binding affinity to human VEGF G-quadruplex DNA assessed as stabilization of parallel stranded topology after 5 mins in presence of KCl by CD spectroscopic method; type: nucleic-acid assay; summary of the method: as §2
Quadruplex DNA [7] = assay: Displacement of thiazole orange from human telomeric G-quadruplex DNA after 5 mins in presence of KCl by fluorescence assay; type: nucleic-acid assay; summary of the method: as §3
Quadruplex DNA [8] = assay: Binding affinity to human Bcl2 G-quadruplex DNA assessed as change in melting temperature in presence of KCl by CD spectroscopic method; type: nucleic-acid assay; summary of the method: as §1
Quadruplex DNA [9] = assay: Binding affinity to human c-Myc G-quadruplex DNA at 0.6 uM after 5 mins in presence of KCl by fluorescence spectroscopic method; type: nucleic-acid assay; summary of the method: as §4
Quadruplex DNA [10] = assay: Binding affinity to human VEGF G-quadruplex DNA at 0.6 uM after 5 mins in presence of KCl by fluorescence spectroscopic method; type: nucleic-acid assay; summary of the method: as §4
Quadruplex DNA [11] = assay: Binding affinity to human Bcl2 G-quadruplex DNA at 0.6 uM after 5 mins in presence of KCl by fluorescence spectroscopic method; type: nucleic-acid assay; summary of the method: as §4
Quadruplex DNA [12] = assay: Binding affinity to human c-Myc G-quadruplex DNA assessed as stabilization of parallel stranded topology after 5 mins in presence of KCl by CD spectroscopic method; type: nucleic-acid assay; summary of the method: as §2
Quadruplex DNA [13] = assay: Induction of conformational changes in human Bcl2 G-quadruplex DNA assessed as inversion from potassium ion stabilized hybrid type mixed parallel/antiparallel G-quadruplex to stable telomere parallel-stranded G-quadruplex after 5 mins in presence of KCl by CD spectroscopic method; type: nucleic-acid assay; summary of the method: as §2
Quadruplex DNA [14] = assay: Displacement of thiazole orange from human VEGF G-quadruplex DNA after 5 mins in presence of KCl by fluorescence assay; type: nucleic-acid assay; summary of the method: as §3
Quadruplex DNA [15] = assay: Induction of conformational changes in human telomeric G-quadruplex DNA assessed as inversion from potassium ion stabilized hybrid type mixed parallel/antiparallel G-quadruplex to stable telomere parallel-stranded G-quadruplex after 5 mins in presence of KCl by CD spectroscopic method; type: nucleic-acid assay; summary of the method: as §2
Quadruplex DNA [16] = assay: Displacement of thiazole orange from human c-Kit1 G-quadruplex DNA after 5 mins in presence of KCl by fluorescence assay; type: nucleic-acid assay; summary of the method: as §3
Quadruplex DNA [17] = assay: Displacement of thiazole orange from human c-Kit2 G-quadruplex DNA after 5 mins in presence of KCl by fluorescence assay; type: nucleic-acid assay; summary of the method: as §3
Quadruplex DNA [18] = assay: Binding affinity to human VEGF G-quadruplex DNA assessed as change in melting temperature in presence of KCl by CD spectroscopic method; type: nucleic-acid assay; summary of the method: as §1
Quadruplex DNA [19] = assay: Displacement of thiazole orange from human c-Myc G-quadruplex DNA after 5 mins in presence of KCl by fluorescence assay; type: nucleic-acid assay; summary of the method: as §3
Quadruplex DNA [20] = assay: Binding affinity to human telomeric G-quadruplex DNA at 0.6 uM after 5 mins in presence of KCl by fluorescence spectroscopic method; type: nucleic-acid assay; summary of the method: as §4
Quadruplex DNA [21] = assay: Binding affinity to human c-Kit1 G-quadruplex DNA assessed as stabilization of parallel stranded topology after 5 mins in presence of KCl by CD spectroscopic method; type: nucleic-acid assay; summary of the method: as §2
Quadruplex DNA [22] = assay: Binding affinity to human c-Myc G-quadruplex DNA assessed as change in melting temperature in presence of KCl by CD spectroscopic method; type: nucleic-acid assay; summary of the method: as §1
Quadruplex DNA [23] = assay: Binding affinity to human telomeric G-quadruplex DNA assessed as change in melting temperature in presence of KCl by CD spectroscopic method; type: nucleic-acid assay; summary of the method: as §1
Calf thymus DNA = assay: Displacement of thiazole orange from calf thymus duplex DNA after 5 mins in presence of KCl by fluorescence assay; type: nucleic-acid assay, Bos taurus
Quadruplex DNA [24] = assay: Binding affinity to human c-Kit2 G-quadruplex DNA at 0.6 uM after 5 mins in presence of KCl by fluorescence spectroscopic method; type: nucleic-acid assay; summary of the method: as §4
Quadruplex DNA [25] = assay: Binding affinity to human 77-mer c-Myc G-quadruplex DNA assessed as inhibition of Taq DNA polymerase-mediated DNA synthesis by measuring generation of premature chain termination products using 32P-labeled primer after 30 mins by polymerase stop assay; type: nucleic-acid assay
Summary of the method: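 Template of 10 nM single-stranded 77-mer c-MYC with the G-quadruplex-forming sequence, annealed to 32P-labeled plus cold primer (15 nM) in Tris-HCl pH 7.4 with 5 mM KCl. Annealing was 95 °C for 5 min then slow cooling, with ligand added before annealing. Extension with Taq polymerase (5 mM MgCl2, 0.5 mM DTT, 0.2 mM dNTPs) ran 30 min at 48 or 40 °C. Products were resolved on 15% urea denaturing PAGE and read by phosphorimaging.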

## C[N+]1(CCCCN2CCOCC2)CCN(CCCCn2c3ccc(-c4nc5ccc(N6CCOCC6)cc5[nH]4)cc3c3cc(-c4nc5ccc(N6CCOCC6)cc5[nH]4)ccc32)CC1
Quadruplex DNA [1]
  ΔTm: 3.58 °C
Quadruplex DNA [2]
  Activity: Active
Quadruplex DNA [3]
  ΔTm: 7.53 °C
Quadruplex DNA [4]
  DC50: > 3 µM
Quadruplex DNA [5]
  Activity: Active
Quadruplex DNA [6]
  Activity: Active
Quadruplex DNA [7]
  DC50: > 3 µM
Quadruplex DNA [8]
  ΔTm: 3.26 °C
Quadruplex DNA [9]
  Activity: Active
Quadruplex DNA [10]
  Activity: Active
Quadruplex DNA [11]
  Activity: Active
Quadruplex DNA [12]
  Activity: Active
Quadruplex DNA [13]
  Activity: inactive
Quadruplex DNA [14]
  DC50: > 3 µM
Quadruplex DNA [15]
  Activity: inactive
Quadruplex DNA [16]
  DC50: > 3 µM
Quadruplex DNA [17]
  DC50: > 3 µM
Quadruplex DNA [18]
  ΔTm: 4.35 °C
Quadruplex DNA [19]
  DC50: > 3 µM
Quadruplex DNA [20]
  Activity: Active
Quadruplex DNA [21]
  Activity: Active
Quadruplex DNA [22]
  ΔTm: 4.95 °C
Quadruplex DNA [23]
  ΔTm: 7.14 °C
Calf thymus DNA
  DC50: > 10 µM
Quadruplex DNA [24]
  Activity: Active

## CN1CCN(CCCCn2c3ccc(-c4nc5cc(N6CCOCC6)ccc5[nH]4)cc3c3cc(-c4nc5cc(N6CCOCC6)ccc5[nH]4)ccc32)CC1
Quadruplex DNA [1]
  ΔTm: 12.2 °C
Quadruplex DNA [2]
  Activity: Active
Quadruplex DNA [3]
  ΔTm: 16.6 °C
Quadruplex DNA [4]
  DC50: 1.29 µM
Quadruplex DNA [5]
  Activity: Active
Quadruplex DNA [6]
  Activity: Active
Quadruplex DNA [7]
  DC50: 1.3 µM
Quadruplex DNA [8]
  ΔTm: 5.54 °C
Quadruplex DNA [9]
  Activity: Active
Quadruplex DNA [10]
  Activity: Active
Quadruplex DNA [11]
  Activity: Active
Quadruplex DNA [12]
  Activity: Active
Quadruplex DNA [13]
  Activity: inactive
Quadruplex DNA [14]
  DC50: 0.63 µM
Quadruplex DNA [15]
  Activity: inactive
Quadruplex DNA [16]
  DC50: 0.98 µM
Quadruplex DNA [17]
  DC50: 0.74 µM
Quadruplex DNA [18]
  ΔTm: 14.2 °C
Quadruplex DNA [19]
  DC50: 0.85 µM
Quadruplex DNA [20]
  Activity: Active
Quadruplex DNA [21]
  Activity: Active
Quadruplex DNA [22]
  ΔTm: 8.65 °C
Quadruplex DNA [23]
  ΔTm: 16.9 °C
Calf thymus DNA
  DC50: 5.52 µM
Quadruplex DNA [24]
  Activity: Active

## CCn1c2ccc(-c3nc4ccc(N5CCN(CCO)CC5)cc4[nH]3)cc2c2cc(-c3nc4ccc(N5CCN(CCO)CC5)cc4[nH]3)ccc21
Quadruplex DNA [1]
  ΔTm: 13.2 °C
Quadruplex DNA [2]
  Activity: Active
Quadruplex DNA [3]
  ΔTm: 17 °C
Quadruplex DNA [4]
  DC50: 2.86 µM
Quadruplex DNA [5]
  Activity: Active
Quadruplex DNA [6]
  Activity: Active
Quadruplex DNA [7]
  DC50: 2.79 µM
Quadruplex DNA [25]
  Activity: Dose-dependent effect
Quadruplex DNA [8]
  ΔTm: 6.53 °C
Quadruplex DNA [9]
  Activity: Active
Quadruplex DNA [10]
  Activity: Active
Quadruplex DNA [11]
  Activity: Active
Quadruplex DNA [12]
  Activity: Active
Quadruplex DNA [13]
  Activity: Active
Quadruplex DNA [14]
  DC50: 1.42 µM
Quadruplex DNA [15]
  Activity: Active
Quadruplex DNA [16]
  DC50: 1.62 µM
Quadruplex DNA [17]
  DC50: 1.34 µM
Quadruplex DNA [18]
  ΔTm: 12.8 °C
Quadruplex DNA [19]
  DC50: 1.63 µM
Quadruplex DNA [20]
  Activity: Active
Quadruplex DNA [21]
  Activity: Active
Quadruplex DNA [22]
  ΔTm: 8.63 °C
Quadruplex DNA [23]
  ΔTm: 9.74 °C
Calf thymus DNA
  DC50: 5.28 µM
Quadruplex DNA [24]
  Activity: Active

## C[n+]1ccc(-c2c3nc(c(-c4cc[n+](C)cc4)c4ccc([nH]4)c(-c4cc[n+](C)cc4)c4ccc([nH]4)c(-c4cc[n+](C)cc4)c4nc2C=C4)C=C3)cc1
Quadruplex DNA [1]
  ΔTm: 15.1 °C
Quadruplex DNA [3]
  ΔTm: 15.5 °C
Quadruplex DNA [8]
  ΔTm: 14.3 °C
Quadruplex DNA [18]
  ΔTm: 12.3 °C
Quadruplex DNA [22]
  ΔTm: 11 °C
Quadruplex DNA [23]
  ΔTm: 15.6 °C

## C[n+]1ccc(-c2c3nc(c(-c4cc[n+](C)cc4)c4ccc([nH]4)c(-c4cc[n+](C)cc4)c4nc(c(-c5cc[n+](C)cc5)c5ccc2[nH]5)C=C4)C=C3)cc1
Quadruplex DNA [4]
  DC50: 0.43 µM
Quadruplex DNA [7]
  DC50: 0.47 µM
Quadruplex DNA [14]
  DC50: 0.31 µM
Quadruplex DNA [16]
  DC50: 0.32 µM
Quadruplex DNA [17]
  DC50: 0.35 µM
Quadruplex DNA [19]
  DC50: 0.38 µM
Calf thymus DNA
  DC50: 0.87 µM

## CN1CCN(CCCCn2c3ccc(-c4nc5cc(N6CCN(CCO)CC6)ccc5[nH]4)cc3c3cc(-c4nc5cc(N6CCN(CCO)CC6)ccc5[nH]4)ccc32)CC1
Quadruplex DNA [1]
  ΔTm: 25.9 °C
Quadruplex DNA [2]
  Activity: Active
Quadruplex DNA [3]
  ΔTm: 22 °C
Quadruplex DNA [4]
  DC50: 1.44 µM
Quadruplex DNA [5]
  Activity: Active
Quadruplex DNA [6]
  Activity: Active
Quadruplex DNA [7]
  DC50: 1.15 µM
Quadruplex DNA [8]
  ΔTm: 9.5 °C
Quadruplex DNA [9]
  Activity: Active
Quadruplex DNA [10]
  Activity: Active
Quadruplex DNA [11]
  Activity: Active
Quadruplex DNA [12]
  Activity: Active
Quadruplex DNA [13]
  Activity: Active
Quadruplex DNA [14]
  DC50: 0.75 µM
Quadruplex DNA [15]
  Activity: Active
Quadruplex DNA [16]
  DC50: 0.88 µM
Quadruplex DNA [17]
  DC50: 0.66 µM
Quadruplex DNA [18]
  ΔTm: 14.2 °C
Quadruplex DNA [19]
  DC50: 0.98 µM
Quadruplex DNA [20]
  Activity: Active
Quadruplex DNA [21]
  Activity: Active
Quadruplex DNA [22]
  ΔTm: 8.86 °C
Quadruplex DNA [23]
  ΔTm: 21.2 °C
Calf thymus DNA
  DC50: 6.49 µM
Quadruplex DNA [24]
  Activity: Active
